Pemphigus Ab inh: inhibitors of pemphigus antibody binding to DSG3, primary screen, biochemical, bead-based, flow cytometry, scFv-GFP. AID 588358, 2011. binding (percent of control), % at 10 µM. DSG3-coupled beads, scFv-anti-DSG3-GFP binding; active compounds read low. 0.48% of 310,000 active. Desmoglein-3 (Homo sapiens), P32926;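 active means binding more than 3 SD below its plate's average and above zero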;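 further: hits lower antibody fragment binding to DSG3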
DNMT1 block: human DNMT1 methyltransferase inhibitors, primary screen, biochemical, molecular beacon, fluorescence, HinP1I cleavage, uHTS. 0.83% of 360,000 active. inhibition (reported as % activation of signal), % at 10 µM. AID 588458, 2011. DNA (cytosine-5)-methyltransferase 1 (Homo sapiens), P26358; in the data active means inhibition above about 50%
UHRF1 binding: UHRF1 methylated DNA binding inhibitors, primary screen, counter-screen for MBD2 inhibitor project, biochemical, TR-FRET, human UHRF1, single concentration; UHRF1 binding to methylated oligo; inhibition, % at 4.4 µM; 0.75% of 370,000 active; AID 687016, 2013; in the data active means inhibition above about 21%;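 further: UHRF1 SRA domain binding a hemimethylated CpG hairpin DNA probe; 0% = median of test compound wells and 100% = reference inhibitor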
NS3 helicase inh: inhibitors of HCV NS3 helicase, primary screen, biochemical, Cy5 molecular beacon fluorescence; Hepatitis C virus NS3 helicase; NS3 helicase DNA unwinding; inhibition, % at 10.9 µM; 0.56% of 290,000 active; AID 1800, 2009;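 active means inhibition above the mean of all tested compounds plus 3 SD, set per campaign, cut at about 35% in these data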;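 further: 0% = DMSO wells and 100% = thioflavine S control wells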
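Assay system – hepatitis C virus NS3 helicase domain fragment enzyme · Buffer or medium – MOPS pH 6.5, MgCl2, DTT, Tween20, BSA · Reagent – Cy5/quencher beacon DNA duplex and ATP to start · Compound – single 10.9 µM dose · Timing – 1 h at 25 °C · Technique – Cy5 beacon fluorescence read at start and 1 h · Measure – % inhibition of unwinding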
SUMO1-SIM PPI: modulators of SUMO1 protein-protein interactions, primary screen, biochemical, uHTS; SUMO1 binding to a labelled peptide, TR-FRET, 1 h; inhibition, % at 20 µM; 0.33% of 360,000 active; AID 602429, 2012
Target sequence (P63165 whole entry, looked up): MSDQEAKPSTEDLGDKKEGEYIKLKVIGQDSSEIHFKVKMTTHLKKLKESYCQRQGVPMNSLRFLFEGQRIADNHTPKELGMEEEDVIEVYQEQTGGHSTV
MBD2 DNA inh: inhibitors of MBD2 binding to methylated DNA, primary screen, biochemical, TR-FRET, DNA-binding domain, human; inhibition, % at 4.4 µM; Methyl-CpG-binding domain protein 2 (Homo sapiens), Q9UBB5; 0.31% of 370,000 active; MBD2 binding to methylated oligonucleotide; in the data active means inhibition above about 13%
NS3 helicase cf: HCV NS3 helicase inhibitors, retest, confirmation, biochemical, Cy5 molecular beacon fluorescence, triplicate. shares compounds with NS3 helicase inh. NS3 helicase DNA unwinding. inhibition, % at 10.9 µM. 31% of 1,600 active. AID 1943, 2009;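 active means inhibition above the mean of all tested compounds plus 3 SD, cutoff set per campaign, cut at about 36% in these data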
DNA FID counter: compounds displacing fluorescent DNA intercalator, artefact control for HCV NS3 helicase inhibitor project, biochemical, FID fluorescence, triplicate. shares compounds with NS3 helicase inh. DNA fluorescent intercalator displacement. inhibition, % at 7.9 µM. 4% of 1,600 active. AID 1945, 2009;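 further: 0% = vehicle and 100% = reference compound; higher means more displacement of ethidium bromide from the DNA hairpin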
FID counter DR: compounds displacing fluorescent intercalator from DNA, dose response, counter-screen for HCV NS3 helicase inhibitor project, biochemical, fluorescence. 120 tested, under 10 active. shares compounds with NS3 helicase inh. IC50, µM. fluorescent intercalator displacement from DNA; call rule not given here
Starred values were filed as active, the others as inactive; nt = no result shown. Shown are actives, neighbours in structure and some others; about 2.5% of the full set was active somewhere. Unless noted, no stated cut-off is given here; in the data, active means inhibition above about 37%; inactive means the rest.

SMILES | Pemphigus Ab inh | DNMT1 block | UHRF1 binding | NS3 helicase inh | SUMO1-SIM PPI | MBD2 DNA inh | NS3 helicase cf | DNA FID counter | others
Cc1c(C(=O)O)cccc1-c1ccc(/C=N/Nc2ccc(Br)cc2)o1 | 103 | 8 | 0 | 44* | 10 | 2 | 38* | 2
CS(=O)(=O)c1sc2nc(-c3cccs3)cc(-c3ccccc3)c2c1N | 94 | 31 | -3 | 46* | -10 | -1 | 78* | 10
CCC1CCCCN1CCCNC(=O)c1cn(C)c2ccc(S(=O)(=O)N3CCOCC3)cc2c1=O (stereo not drawn) | 105 | -3 | 2 | -2 | 2 | 4 | nt | nt
COc1cccc(-c2nc(-c3ccccc3)c(-c3ccccc3)[nH]2)c1OCC(=O)O | 104 | 1 | 0 | 46* | 20 | -5 | 64* | -12
CCc1ccc(/C=C2\Oc3c(ccc(O)c3CN3CCN(CCO)CC3)C2=O)cc1 | 101 | 3 | -4 | 51* | -16 | -7 | -13 | 32
CCCCN(C)S(=O)(=O)c1cc2c3c(c1)CCC(=O)N3CCC2 | 107 | 0 | -3 | 26 | 3 | 1 | nt | nt
Cc1oc(-c2ccc3ccccc3c2)nc1CN(C)C(C)c1ccncn1 (stereo not drawn) | 97 | -12 | 1 | 1 | -10 | 1 | nt | nt
CC(C)Cn1c(NCCN(C)C)nc2c1c(=O)[nH]c(=O)n2C | 88 | 2 | 3 | 17 | 1 | 1 | nt | nt
Cc1ccc2oc(-c3cccc(N)c3)nc2c1 | 103 | -3 | -5 | 15 | 0 | 2 | nt | nt
Cn1cc(CCC(=O)NCc2cccc(Cl)c2)c2ccccc21 | 103 | -1 | -2 | -6 | 1 | -4 | nt | nt
O=C(O)c1cc(-c2ccc(/C=c3\sc4nc5ccc(Br)cc5n4c3=O)o2)ccc1Cl | nt | nt | nt | 38* | nt | nt | 73* | 9
Cn1c(C(=O)N2CCOCC2)cc2c(=O)n3ccccc3nc21 | 104 | 0 | -3 | -2 | -18 | -8 | nt | nt
CCCCn1c(NC(=O)c2ccccc2Cl)c(C#N)c2nc3ccccc3nc21 | 104 | 76* | 5 | 47* | 53* | -8 | 69* | 0
COc1cc(NC(=O)C(=O)NNC(=O)C2CCCCC2)c(OC)cc1Cl | 97 | 2 | -3 | 36* | 0 | 2 | -12 | -8
Cc1cc(N=Nc2ccccc2C(=O)O)c(C)c(C)c1O | 102 | -7 | -10 | 49* | -29 | -12 | 66* | 2
COc1cc(C(c2c(C(=O)O)[nH]c3ccccc23)c2c(C(=O)O)[nH]c3ccccc23)ccc1OCc1ccccc1 | 105 | -1 | -2 | 37* | 15 | -1 | 17 | 25
CN(C)/C=C1\N=C(c2cccs2)OC1=O | 111 | 5 | -4 | 1 | -17 | -1 | nt | nt
Cc1cc(C(=O)O)ccc1-n1c(C)ccc1C | nt | nt | nt | 78* | nt | nt | 90* | -26
NS(=O)(=O)c1ccc2nc(NC(=O)c3ccc4ncsc4c3)sc2c1 | nt | 5 | nt | 44* | 3 | nt | 42* | 11 | FID counter DR=>79
O=C(Nc1cccc2ccccc12)c1ccc([N+](=O)[O-])cc1 | 117 | -1 | 3 | 41* | -27 | 1 | -12 | 15

Compound activity from PubChem BioAssay.
